17 compounds from ChEMBL document CHEMBL4118206, “Synthesis, characterization and cytotoxicity studies of 1,2,3-triazoles and 1,2,4-triazolo [1,5-a] pyrimidines in human breast cancer cells” (Bioorg Med Chem Lett, 2018) can be followed below.

By IC50 is commonly meant the concentration needed to halve the response being measured.

Calls of active or inactive are those of the source. The calls are words filed in the database; no cut-off is given here.

In data set [1] the test system is BT-474. In words: Cytotoxicity against human BT474 cells assessed as cell growth inhibition after 72 hrs by alamar blue assay. Conditions: BT-474, 72 h. The data set is classed as functional, cell-based.
For data set [2], the target named is Vascular endothelial growth factor receptor 1 (Homo sapiens) (UniProt P17948). In words: Inhibition of VEGFR1 in human MCF7 cells assessed as downregulation of protein expression after 48 hrs by Western blot method. Type of data set: cell-based. Summed up:
(§1)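 MCF7 cells were seeded at 300,000 per 6 cm dish in RPMI + 10% FBS and grown 24 h. They were then treated in RPMI + 2% FBS for 48 h, harvested and immunoblotted at 40 µg protein per lane. Blots were probed with primary antibodies against VEGFR1 and β-actin.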
In general terms: In western blotting, separated proteins are transferred to a membrane and probed.

Data set [3] deals with Ishikawa. Description: Cytotoxicity against human Ishikawa cells assessed as cell growth inhibition after 72 hrs by alamar blue assay. Type of data set: functional, cell-based.
Data set [4] has as its system MCF7. In words: Effect on beta-actin protein expression in human MCF7 cells at 0.5 to 2 uM after 48 hrs by Western blot method. Conditions: mcf7, 48 h. The data set is classed as ADME, cell-based. The method in brief: as §1
Data set [5] addresses Vascular endothelial growth factor receptor 1 (Homo sapiens) (UniProt P17948). In words: Inhibition of VEGFR1 in human MCF7 cells assessed as downregulation of protein expression at 1 uM after 48 hrs by Western blot method relative to beta-actin. The data set is classed as cell-based. The method in brief: as §1
Data set [6] deals with MCF7. In words: Cytotoxicity against human MCF7 cells assessed as cell growth inhibition after 72 hrs by alamar blue assay. Type of data set: functional, cell-based. Conditions: MCF7, 72 h. (In general: Resazurin is reduced to fluorescent resorufin, in cell work by metabolically active cells.)
Data set [7] relates to MDA-MB-231. In words: Cytotoxicity against human MDA-MB-231 cells assessed as cell growth inhibition after 72 hrs by alamar blue assay. Type of data set: functional, cell-based. Conditions: MDA-MB-231, 72 h.
The target of data set [8] is Vascular endothelial growth factor receptor 1 (Homo sapiens) (UniProt P17948). Description: Inhibition of VEGFR1 in human MCF7 cells assessed as downregulation of protein expression at 2 uM after 48 hrs by Western blot method relative to beta-actin. The data set is classed as cell-based. Summed up: as §1
Sequence of Vascular endothelial growth factor receptor 1 (Homo sapiens) (P17948 whole entry): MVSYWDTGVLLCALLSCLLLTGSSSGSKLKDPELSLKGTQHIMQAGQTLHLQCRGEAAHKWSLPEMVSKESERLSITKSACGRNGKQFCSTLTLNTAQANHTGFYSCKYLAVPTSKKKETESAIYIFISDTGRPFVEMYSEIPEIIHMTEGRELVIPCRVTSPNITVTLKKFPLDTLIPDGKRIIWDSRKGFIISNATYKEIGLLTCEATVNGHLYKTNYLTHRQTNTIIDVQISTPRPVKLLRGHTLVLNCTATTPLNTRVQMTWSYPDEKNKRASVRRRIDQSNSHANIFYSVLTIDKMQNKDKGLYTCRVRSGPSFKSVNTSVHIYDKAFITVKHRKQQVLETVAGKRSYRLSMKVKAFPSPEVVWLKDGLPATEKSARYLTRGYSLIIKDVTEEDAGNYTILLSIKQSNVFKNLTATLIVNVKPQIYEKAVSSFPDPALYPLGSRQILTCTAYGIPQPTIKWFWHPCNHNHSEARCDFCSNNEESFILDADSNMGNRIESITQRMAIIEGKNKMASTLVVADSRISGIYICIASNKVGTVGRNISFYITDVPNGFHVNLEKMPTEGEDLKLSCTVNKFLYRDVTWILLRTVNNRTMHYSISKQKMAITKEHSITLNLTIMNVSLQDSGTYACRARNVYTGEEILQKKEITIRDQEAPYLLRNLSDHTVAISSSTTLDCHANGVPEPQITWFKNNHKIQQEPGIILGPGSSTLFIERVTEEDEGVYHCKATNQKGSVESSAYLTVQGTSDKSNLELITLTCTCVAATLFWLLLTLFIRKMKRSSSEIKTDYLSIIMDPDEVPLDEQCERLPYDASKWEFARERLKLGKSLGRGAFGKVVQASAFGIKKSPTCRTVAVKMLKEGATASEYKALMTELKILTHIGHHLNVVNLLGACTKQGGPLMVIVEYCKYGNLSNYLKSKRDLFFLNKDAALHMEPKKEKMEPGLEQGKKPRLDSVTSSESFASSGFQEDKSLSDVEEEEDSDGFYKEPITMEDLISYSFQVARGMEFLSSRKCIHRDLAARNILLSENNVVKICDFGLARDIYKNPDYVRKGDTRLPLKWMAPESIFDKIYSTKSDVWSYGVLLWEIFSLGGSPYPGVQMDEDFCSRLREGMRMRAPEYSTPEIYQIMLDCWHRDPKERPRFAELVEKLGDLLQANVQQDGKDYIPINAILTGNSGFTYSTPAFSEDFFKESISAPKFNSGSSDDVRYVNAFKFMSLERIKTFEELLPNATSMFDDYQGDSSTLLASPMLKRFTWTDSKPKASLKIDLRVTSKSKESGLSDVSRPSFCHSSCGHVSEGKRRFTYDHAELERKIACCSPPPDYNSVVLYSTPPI
For data set [9], the system named is MCF7. In words: Cytotoxicity against human MCF7 cells assessed as cell growth inhibition at 25 uM by alamar blue assay. Conditions: TDE = time-dependent effect. The data set is classed as functional, cell-based. Summed up: (§2)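 MCF7 cells were seeded at 5000 per well. After 24 h they were exposed to 25 µM compound. Viability was read with AlamarBlue after a 4 h reagent incubation at 24, 48 and 72 h of treatment.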

Data set [10] concerns the target Vascular endothelial growth factor receptor 1 (Homo sapiens) (UniProt P17948). In words: Inhibition of VEGFR1 in human MCF7 cells assessed as downregulation of protein expression at 0.5 uM after 48 hrs by Western blot method relative to beta-actin. The data set is classed as cell-based. Summed up: as §1
Data set [11] has as its system MDA-MB-231. Description: Cytotoxicity against human MDA-MB-231 cells assessed as cell growth inhibition at 25 uM after 72 hrs by alamar blue assay. The data set is classed as functional, cell-based.
For data set [12], the system named is MCF7. In words: Cytotoxicity against human MCF7 cells assessed as cell growth inhibition at 25 uM after 72 hrs by alamar blue assay. Type of data set: functional, cell-based. The method in brief: as §2
For data set [13], the target named is Vascular endothelial growth factor receptor 1 (Homo sapiens) (UniProt P17948). Description: Inhibition of VEGFR1 in human MCF7 cells assessed as downregulation of protein expression at 15 uM after 48 hrs by Western blot method relative to beta-actin. The data set is classed as cell-based. The method in brief:
as §1

Data set [14] has as its system MCF7. Description: Effect on beta-actin protein expression in human MCF7 cells at 5 to 15 uM after 48 hrs by Western blot method. The data set is classed as ADME, cell-based. Conditions: mcf7, 48 h. Summed up:
as §1

In data set [15] the target is Vascular endothelial growth factor receptor 1 (Homo sapiens) (UniProt P17948). In words: Inhibition of VEGFR1 in human MCF7 cells assessed as downregulation of protein expression at 10 uM after 48 hrs by Western blot method relative to beta-actin. Type of data set: cell-based. The method in brief:
as §1

For data set [16] the target is unchanged. Description: Inhibition of VEGFR1 in human MCF7 cells assessed as downregulation of protein expression at 5 uM after 48 hrs by Western blot method relative to beta-actin. The data set is classed as cell-based. Summed up: as §1

`CCOc1cc(F)ccc1-c1ccc(-n2cc(-c3ccccc3)nn2)cc1`: the IC50 in data set [1] was 4.08 µM; in data set [3], 1.97 µM; in data set [6] it was 1.69 µM; in data set [7], 4.81 µM. The inhibition result in data set [2] is “Dose-dependent effect”. Further, in data set [4], the Activity result is listed as “Non-Toxic”. Besides, the figures for the fold change (FC) in data set [5], in data set [8] and in data set [10] were 0.29, 0.54 and 0.8, respectively. Further, the “growth inhibition (GI)” value in data set [9] was “Tde”.

Consider `N#Cc1cncc(-c2ccn3ncnc3n2)c1`, for which the “growth inhibition (GI)” value in [11] and in [12] was “inactive” each time. The IC50 in data set [7] is above 100 µM.

For the compound `Clc1ccccc1-c1ccc(-n2cc(-c3ccccc3)nn2)cc1`, the IC50 in data set [6] is below 50 µM.

For `Clc1ccccc1-c1ccn2ncnc2n1`, the “growth inhibition (GI)” value in data set [11] and in [12] was “inactive” throughout. Moreover, the IC50 in [6] and in data set [7] was above 100 µM throughout.

`Fc1ccc(Cl)cc1-c1ccn2ncnc2n1`: the “growth inhibition (GI)” value in [11] and in [12] was “inactive” in each case. Besides, the IC50 in data set [7] is above 100 µM.

`CS(=O)(=O)c1cccc(-c2ccc(-n3cc(-c4ccccc4)nn3)cc2)c1`: the IC50 in data set [6] was below 50 µM.

On to `c1ccc(-c2ccc(-n3cc(-c4ccccc4)nn3)cc2)cc1`, for which the IC50 in data set [6] is below 50 µM.

As for `Cc1ccccc1-c1ccc(-n2cc(-c3ccccc3)nn2)cc1`, the IC50 in data set [6] was below 50 µM.

With `Fc1ccc(Cl)cc1-c1ccc(-n2cc(-c3ccccc3)nn2)cc1`, the IC50 in data set [6] was below 50 µM.

Consider `Clc1ccccc1-c1ccccc1-c1ccn2ncnc2n1`, for which the “growth inhibition (GI)” value in data set [11] and in data set [12] was “inactive” in each case. In addition, the IC50 in data set [6] and in [7] was above 100 µM each time.

Take `Fc1ccc(-c2ccn3ncnc3n2)cn1`: the “growth inhibition (GI)” value in data set [11] and in data set [12] was “inactive” throughout. Also, the IC50 in data set [6] and in data set [7] was above 100 µM each time.

As to `c1ccc(-c2ccn3ncnc3n2)cc1`, in data set [11], the “growth inhibition (GI)” value was “inactive”. The results for the IC50 in [6] and in [7] were 3.91 µM and above 100 µM, respectively.

Consider `CCOc1cc(F)ccc1-c1ccn2ncnc2n1`, for which the “growth inhibition (GI)” value in data set [11] and in data set [12] was “inactive” throughout. The IC50 in data set [6] worked out at 93.8 µM; in data set [7] it was 50.3 µM.

Take `c1ccc(-c2cn(-c3ccc(-c4cc5ccccc5s4)cc3)nn2)cc1`: the IC50 in data set [1] is below 50 µM; in data set [6], 14.4 µM. The inhibition entry in data set [2] is “Dose-dependent effect”. For the same compound, the fold change (FC) turned out to be 0.63 in data set [13], 0.7 in data set [15] and 0.8 in data set [16]. In [14], the Activity result is on record as “Non-Toxic”.

Turning to `COc1ccc(F)cc1-c1ccn2ncnc2n1`, the “growth inhibition (GI)” value in data set [11] and in data set [12] was “inactive” in each case. For the same compound, the half-maximal inhibitory concentration (IC50) in [6] and in [7] was above 100 µM in each case.

Consider `N#Cc1cncc(-c2ccc(-n3cc(-c4ccccc4)nn3)cc2)c1`, for which, in data set [6], the IC50 is below 50 µM.

On to `COc1ccc(F)cc1-c1ccc(-n2cc(-c3ccccc3)nn2)cc1`, for which the IC50 in data set [6] is below 50 µM.
